{"source": "ChEMBL document CHEMBL4813921", "about": "“Optimization of WZ4003 as NUAK inhibitors against human colorectal cancer” (Eur J Med Chem, 2021)", "key": {"[1]": {"test": "Toxicity against BALB/c-nu/nu mouse xenografted with human SW480 cells assessed as morphological changes in heart at 10 to 20 mg/kg, ip administered every 2 days for 18 days by H and E staining based analysis", "assay_type": "organism-based", "conditions": "in vivo, 432 h, dose 10-20 mg/kg, time 18 day", "outline": "(§1)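 After 18 days of ip dosing every two days in SW480-xenografted nude mice, heart, liver, spleen, lung and kidney harvested, sectioned, HE-stained, examined at ×400.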"}, "[2]": {"test": "Toxicity against BALB/c-nu/nu mouse xenografted with human SW480 cells assessed as body weight at 10 to 20 mg/kg, ip administered every 2 days for 18 days", "assay_type": "organism-based", "conditions": "in vivo, 432 h, dose 10-20 mg/kg, time 18 day", "outline": "(§2)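 SW480 xenografts in nude mice, randomized at 100 mm3 tumour volume into four groups of six. Dosed ip at 10 or 20 mg/kg every two days for 18 days, with vehicle group. Tumour volume and body weight recorded every two days; tumours weighed at end; means ± SD (n = 6).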"}, "U2OS [3]": {"system": "U2OS", "test": "Inhibition of colony formation in human U2OS cells measured after 14 days by crystal violet staining based microcopic analysis", "assay_type": "functional, cell-based", "conditions": "dose 0.5-2 µM, time 14.0 day", "outline": "(§3)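 Clonogenic assay with 14-day exposure to a range of compound concentrations; colonies stained with crystal violet and imaged by microscopy; compared with untreated cells.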"}, "SW480 [4]": {"system": "SW480", "test": "Induction of cell cycle arrest in human SW480 cells assessed as reduction in accumulation at S phase at 10 uM measured after 48 hrs by PI/RNaseA staining based flow cytometry assay", "assay_type": "functional"}, "SW480 [5]": {"system": "SW480", "test": "Antiproliferative activity against human SW480 cells assessed as reduction in cell viability at 10 uM measured after 1 to 5 days by MTT assay relative to control", "assay_type": "functional, cell-based", "conditions": "time 1-5 day", "outline": "(§4)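 MTT viability read daily over 1–5 days of exposure to 10 μM compound; mean ± SD, n = 3.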"}, "HCT-116 [6]": {"system": "HCT-116", "test": "Antiproliferative activity against human HCT-116 cells at 2.5 to 10 uM measured after 48 hrs by EdU staining based assay", "assay_type": "functional, cell-based", "conditions": "dose 2.5-10 µM", "outline": "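Cells exposed to a range of compound concentrations for 48 h, then EdU click-chemistry staining with DAPI counterstain. Confocal high-content imaging; DAPI-positive nuclei counted as total and EdU-positive as proliferating.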"}, "SW480 [7]": {"system": "SW480", "test": "Induction of ROS generation in human SW480 cells at 10 uM measured after 48 hrs by DCFH-DA staining based flow cytometry method", "assay_type": "functional, cell-based", "outline": "(§5)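 Cells treated at 10 μM for 48 h, ROS measured by flow cytometry. Fluorescence intensity expressed relative to vehicle-treated controls; mean ± SEM from 3 independent experiments.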"}, "HCT-116 [8]": {"system": "HCT-116", "test": "Induction of apoptosis in human HCT-116 cells assessed as viable cells at 10 uM measured after 48 hrs by Annexin V-FITC/PI staining based flow cytometry method (reference value: 95.4%)", "assay_type": "functional", "conditions": "read-out: Activity"}, "U2OS [9]": {"system": "U2OS", "test": "Induction of cell cycle arrest in human U2OS cells assessed as reduction in accumulation at S phase at 10 uM measured after 48 hrs by PI/RNaseA staining based flow cytometry assay", "assay_type": "functional"}, "U2OS [10]": {"system": "U2OS", "test": "Antiproliferative activity against human U2OS cells assessed as reduction in cell viability at 10 uM measured after 1 to 5 days by MTT assay", "assay_type": "functional", "conditions": "time 1-5 day", "outline": "as §4"}, "SW480 [11]": {"system": "SW480", "test": "Inhibition of colony formation in human SW480 cells measured after 14 days by crystal violet staining based microcopic analysis", "assay_type": "functional, cell-based", "conditions": "dose 0.5-2 µM, time 14.0 day", "outline": "as §3"}, "U2OS [12]": {"system": "U2OS", "test": "Induction of ROS generation in human U2OS cells at 10 uM measured after 48 hrs by DCFH-DA staining based flow cytometry method", "assay_type": "functional, cell-based", "outline": "as §5"}, "SW480 [13]": {"system": "SW480", "test": "Induction of apoptosis in human SW480 cells assessed as viable cells at 10 uM measured after 48 hrs by Annexin V-FITC/PI staining based flow cytometry method (reference value: 93.2%)", "assay_type": "functional", "conditions": "read-out: Activity"}, "[14]": {"biological_target": "T1, NUAK family SNF1-like kinase 1 (Homo sapiens) (UniProt O60285)", "T1 sequence (whole entry)": "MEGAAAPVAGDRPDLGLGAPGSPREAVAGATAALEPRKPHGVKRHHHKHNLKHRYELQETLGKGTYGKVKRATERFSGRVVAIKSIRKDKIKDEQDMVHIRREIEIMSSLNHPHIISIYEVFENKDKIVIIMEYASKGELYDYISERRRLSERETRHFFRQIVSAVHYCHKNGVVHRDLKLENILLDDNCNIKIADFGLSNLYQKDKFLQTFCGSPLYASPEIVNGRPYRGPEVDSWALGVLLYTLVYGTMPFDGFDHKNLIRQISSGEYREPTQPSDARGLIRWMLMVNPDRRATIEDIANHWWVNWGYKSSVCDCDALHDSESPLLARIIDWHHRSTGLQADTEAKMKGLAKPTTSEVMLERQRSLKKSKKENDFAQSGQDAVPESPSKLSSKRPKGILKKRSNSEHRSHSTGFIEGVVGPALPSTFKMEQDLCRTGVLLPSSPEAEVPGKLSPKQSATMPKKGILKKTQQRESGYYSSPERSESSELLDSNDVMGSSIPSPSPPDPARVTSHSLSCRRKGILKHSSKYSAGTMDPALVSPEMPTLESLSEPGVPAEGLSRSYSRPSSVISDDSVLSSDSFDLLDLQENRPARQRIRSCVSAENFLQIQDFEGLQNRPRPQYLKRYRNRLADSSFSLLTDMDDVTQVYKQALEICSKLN", "test": "Inhibition of NUAK1 (unknown origin) at 10 uM using CHKtide as substrate in presence of ATP measured after 60 mins by ADP-Glo assay"}, "HCT-116 [15]": {"system": "HCT-116", "test": "Induction of apoptosis in human HCT-116 cells assessed as necrotic cells at 10 uM measured after 48 hrs by Annexin V-FITC/PI staining based flow cytometry method (reference value: 2.2%)", "assay_type": "functional"}, "SW480 [16]": {"system": "SW480", "test": "Antitumour activity against human SW480 cells xenografted in Balb/c-nu/nu mouse assessed as inhibition of tumour volume at 10 to 20 mg/kg, ip administered every 2 days for 18 days", "assay_type": "functional, organism-based", "conditions": "dose 10-20 mg/kg, time 18.0 day", "outline": "as §2"}, "HCT-116 [17]": {"system": "HCT-116", "test": "Antiproliferative activity against human HCT-116 cells assessed as reduction in cell viability at 10 uM measured after 1 to 5 days by MTT assay relative to control", "assay_type": "functional, cell-based", "conditions": "time 1-5 day", "outline": "as §4"}, "HCT-116 [18]": {"system": "HCT-116", "test": "Induction of apoptosis in human HCT-116 cells assessed as late apoptotic cells at 10 uM measured after 48 hrs by Annexin V-FITC/PI staining based flow cytometry method (reference value: 1.6%)", "assay_type": "functional"}, "SW480 [19]": {"system": "SW480", "test": "Induction of cell cycle arrest in human SW480 cells assessed as reduction in accumulation at G1 phase at 10 uM measured after 48 hrs by PI/RNaseaA staining based flow cytometry assay", "assay_type": "functional"}, "U2OS [20]": {"system": "U2OS", "test": "Induction of apoptosis in human U2OS cells assessed as late apoptotic cells at 10 uM measured after 48 hrs by Annexin V-FITC/PI staining based flow cytometry method (reference value: 1.3%)", "assay_type": "functional"}, "HCT-116 [21]": {"system": "HCT-116", "test": "Induction of cell cycle arrest in human HCT-116 cells assessed as reduction in accumulation at S phase at 10 uM measured after 48 hrs by PI/RNaseA staining based flow cytometry assay", "assay_type": "functional"}, "[22]": {"test": "Toxicity against BALB/c-nu/nu mouse xenografted with human SW480 cells assessed as morphological changes in lung at 10 to 20 mg/kg, ip administered every 2 days for 18 days by H and E staining based analysis", "assay_type": "organism-based", "conditions": "in vivo, 432 h, dose 10-20 mg/kg, time 18 day", "outline": "as §1"}, "[23]": {"test": "Toxicity against BALB/c-nu/nu mouse xenografted with human SW480 cells assessed as morphological changes in kidney at 10 to 20 mg/kg, ip administered every 2 days for 18 days by H and E staining based analysis", "assay_type": "organism-based", "conditions": "in vivo, 432 h, dose 10-20 mg/kg, time 18 day", "outline": "as §1"}}, "note": "The source made the active and inactive calls. The calls are words filed in the database; no cut-off is given here."}
{"smiles": "CCC(=O)Nc1cccc(Oc2nc(Nc3ccc(N4CCN(C)CC4)cc3)ncc2Cl)c1", "values": [{"measurement": "Activity", "setting": "[1]", "result": "Non-Toxic"}, {"measurement": "Activity", "setting": "[2]", "result": "Non-Toxic"}, {"measurement": "inhibition", "setting": "U2OS [3]", "result": "Dose-Dependent Effect"}, {"measurement": "Activity", "setting": "SW480 [4]", "result": "Active"}, {"measurement": "Activity", "setting": "SW480 [5]", "result": "Active"}, {"measurement": "Activity", "setting": "HCT-116 [6]", "result": "Active"}, {"measurement": "Activity", "setting": "SW480 [7]", "result": "Active"}, {"measurement": "viability at 10 µM", "setting": "HCT-116 [8]", "result": 46, "unit": "%"}, {"measurement": "Activity", "setting": "U2OS [9]", "result": "Active"}, {"measurement": "inhibition at 10 µM", "setting": "U2OS [10]", "result": 67.2, "unit": "%"}, {"measurement": "inhibition", "setting": "SW480 [11]", "result": "Dose-Dependent Effect"}, {"measurement": "Activity", "setting": "U2OS [12]", "result": "Active"}, {"measurement": "viability at 10 µM", "setting": "SW480 [13]", "result": 69.8, "unit": "%"}, {"measurement": "inhibition", "setting": "[14]", "result": 92.9, "unit": "%"}, {"measurement": "Activity", "setting": "HCT-116 [15]", "result": 4.1, "unit": "%"}, {"measurement": "Activity", "setting": "SW480 [16]", "result": "Active"}, {"measurement": "Activity", "setting": "HCT-116 [17]", "result": "Active"}, {"measurement": "Activity", "setting": "HCT-116 [18]", "result": 10, "unit": "%"}, {"measurement": "Activity", "setting": "SW480 [19]", "result": "Active"}, {"measurement": "Activity", "setting": "U2OS [20]", "result": 4.8, "unit": "%"}, {"measurement": "Activity", "setting": "HCT-116 [21]", "result": "Active"}, {"measurement": "Activity", "setting": "[22]", "result": "Non-Toxic"}, {"measurement": "Activity", "setting": "[23]", "result": "Non-Toxic"}]}
